Data on 52 compounds can be found in ChEMBL document CHEMBL1828580, “Tertiary amides with a five-membered heteroaromatic ring as new probes for the translocator protein” (Eur J Med Chem, 2011).

One test concerns the target Translocator protein (Rattus norvegicus, UniProt P16257). Briefly: Displacement of [3H]PK11195 from TSPO receptor in rat kidney membranes. Format: cell membranes, Membrane.
A short description of test [1]: Antiproliferative activity against human U87MG cells assessed as cell viability at 1000 times Ki after 24 hrs by MTS assay relative to untreated control. Format: functional, U-87MG ATCC. The procedure, abridged:
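U87MG cells grown in RPMI with 10% FBS, glutamine, antibiotics and non-essential amino acids at 37 °C. […] MTS colorimetric read-out, expressed as % of DMSO-treated control (100%). Triplicate wells, 3 experiments, mean ± SEM.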
(Tetrazolium assays rely on reduction of a dye to a coloured formazan, in cell work by metabolically active cells.)

The next test is filed under the species Rattus norvegicus. Briefly: Displacement of [3H]Ro15-1788 from CBR in rat cerebral cortex at 10 uM. Format: tissue-based. The method, boiled down: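 Rat cerebral cortex membranes were washed free of endogenous GABA, then incubated with 0.4 nM [3H]Ro15-1788 for 90 min at 0 °C in 50 mM Tris-citrate pH 7.4. Compound was present at 10 μM and the result given as % inhibition of binding.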
For orientation: In a radioligand displacement assay an active substance lowers the binding of a labelled ligand.

In test [2] the test system is U-87MG ATCC. Briefly: Antiproliferative activity against human U87MG cells assessed as reduction in cell viability at 30 times Ki after 48 hrs by trypan blue exclusion assay.
Test [3] has as its system U-87MG ATCC. Description: Antiproliferative activity against human U87MG cells assessed as reduction in cell viability at 150 times Ki after 24 hrs by trypan blue exclusion assay.
Test [4] deals with U-87 MG. Description: Induction of mitochondrial membrane depolarization in human U87MG cells assessed as change in membrane potential at 30 times Ki after 48 hrs by flow cytometric analysis. Format: functional, U-87MG ATCC. The procedure, abridged:
(§1)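 U87MG cells were exposed to compound at 30 times Ki, or to DMSO control, for 12, 24 or 48 h, with CCCP as positive control in each experiment. Collected cells were stained with JC-1 for 30 min at room temperature in the dark, then analysed by flow cytometry: aggregates in FL2, monomers in FL1, gated on forward/side scatter. Read-out was % of cells in the lower-right (depolarized) quadrant; three independent experiments.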
(In general: A flow cytometer gives signals particle by particle.)

The test system of test [5] is U-87MG ATCC. Briefly: Antiproliferative activity against human U87MG cells assessed as reduction in cell viability at 30 times Ki after 72 hrs by trypan blue exclusion assay.
The subject of test [6] is U-87 MG. Briefly: Induction of mitochondrial membrane depolarization in human U87MG cells assessed as increase in JC-1 monomer formation at 30 times Ki after 12 to 48 hrs by flow cytometric analysis. Conditions: U-87MG ATCC. Format: functional, cell-based. The procedure, abridged: as §1
Test [7] has as its system U-87MG ATCC. Briefly: Antiproliferative activity against human U87MG cells assessed as reduction in cell viability at 30 times Ki after 24 hrs by trypan blue exclusion assay.

Calls of active or inactive are those of the source. The rule behind the calls is not given here. A value given as a limit tells only on which side of the number the result lay.

Sequence of Translocator protein (P16257 whole entry, looked up): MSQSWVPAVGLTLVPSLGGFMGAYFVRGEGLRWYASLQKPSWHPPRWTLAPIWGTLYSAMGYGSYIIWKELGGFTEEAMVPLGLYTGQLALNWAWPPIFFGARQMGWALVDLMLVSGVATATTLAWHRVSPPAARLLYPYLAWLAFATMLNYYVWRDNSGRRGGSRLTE

As usually defined, the Ki is a measure of affinity in units of concentration, obtained from inhibition or displacement. High values mean a looser hold on the target, low ones a stronger hold on the target. For the compound `CCCCCN(CCCCC)C(=O)c1cc(-c2ccccc2)no1`, the Ki on Translocator protein turned out to be 0.379 µM.
Same read-out and setting: as for `CCCCN(CCCC)C(=O)c1cc(-c2ccccc2)on1`, the figure is 0.62 µM; as for `CCCCN(CCCC)C(=O)c1cc(-c2ccccc2)no1`, 0.651 µM; as for `CCCN(CCC)C(=O)Cc1nc(-c2ccc(Cl)cc2)no1`, 3.4 µM.
Turning to `CCCCN(CCCC)C(=O)C(=O)c1c(-c2ccc(Cl)cc2)[nH]c2ccc(Cl)cc12`, in [1], the Activity was 76%.
In turn, `CCCCCCN(CCCCCC)C(=O)c1cc(-c2ccccc2)on1` displayed a Ki on Translocator protein of 5.8 µM.
Same read-out and setting: as for `CCCCCN(CCCCC)C(=O)Cc1nc(-c2ccc(Cl)cc2)no1`, the figure is 0.152 µM; as for `CCCCCCN(CCCCCC)C(=O)Cc1coc(-c2ccc(Cl)cc2)n1`, 0.704 µM; as for `CCCCCN(CCCCC)C(=O)c1cc(-c2ccccc2)on1`, 0.382 µM.
Still for that read-out and setting: as for `CCN(Cc1ccccc1)C(=O)c1nc(-c2ccccc2)no1`, the figure is 4.87 µM.
For the compound `CCCCCN(CCCCC)C(=O)Cc1coc(-c2ccc(Cl)cc2)n1`, at Translocator protein, the affinity, expressed as Ki, was 0.045 µM. The Activity in test [1] is on record as 72.6%.
Compound `CCN(CC)C(=O)c1coc(-c2ccccc2)n1` returned a Ki on Translocator protein greater than 10 µM.
Regarding `CCCCCCN(CCCCCC)C(=O)c1cc(-c2ccc(Cl)cc2)on1`, the Ki on Translocator protein is greater than 10 µM.
The same measure, in the same setting: as for `CCCCN(CCCC)C(=O)Cc1coc(-c2ccc(Cl)cc2)n1`, the figure is 0.177 µM.
The same measure, in the same setting: next, `CCCN(CCC)C(=O)c1cc(-c2ccc(Cl)cc2)on1`: greater than 10 µM.
As a reminder, the inhibition is the relative decrease from the control value, in per cent. Higher therefore signals a strong effect. In the case of `CCCCN(CCCC)C(=O)Cc1coc(-c2ccccc2)n1`, the inhibition in the test listed under Rattus norvegicus was less than 25%. Also, at Translocator protein, the affinity corresponds to a Ki of 0.346 µM.
For `CCCCCN(CCCCC)C(=O)Cc1cc(-c2ccccc2)on1`, on Translocator protein, the affinity, expressed as Ki, was 0.051 µM. In addition, the Activity in test [1] was determined as 24.8%.
As for `CCCCN(CCCC)C(=O)c1nc(-c2ccccc2)no1`, on Translocator protein, the Ki came out at 0.772 µM.
The compound `CCCCCCN(CCCCCC)C(=O)c1coc(-c2ccccc2)n1` yielded a Ki on Translocator protein of 4.6 µM.
The same measure, in the same setting: as for `CCCCN(CCCC)C(=O)Cc1nc(-c2ccccc2)no1`, the figure is 0.489 µM; as for `CCCCCCN(CCCCCC)C(=O)c1nc(-c2ccccc2)no1`, 4.19 µM.
On the same count and under the same terms, next, `CCCN(CCC)C(=O)Cc1coc(-c2ccc(C)cc2)n1`: 2.2 µM.
Regarding `CCCCCCN(CCCCCC)C(=O)Cc1coc(-c2ccccc2)n1`, the inhibition in the test filed under Rattus norvegicus is less than 25%. In addition, the Ki on Translocator protein is 0.151 µM.
In turn, `CCCN(CCC)C(=O)Cc1coc(-c2ccc(Cl)cc2)n1` gave an inhibitory constant (Ki) at Translocator protein of 0.942 µM.
Still for that read-out and setting: next, `CCCCN(CCCC)C(=O)Cc1coc(-c2ccc(C)cc2)n1`: 0.487 µM; `CCCN(CCC)C(=O)c1cc(-c2ccccc2)on1`: greater than 10 µM; `CCCN(CCC)C(=O)Cc1nc(-c2ccccc2)no1`: 4.34 µM.
As to `CCCCCCN(CCCCCC)C(=O)c1cc(-c2ccccc2)no1`, at Translocator protein, the affinity corresponds to a Ki of 7 µM.
Still for that read-out and setting: as for `CCCCN(CCCC)C(=O)Cc1coc(-c2ccc(F)cc2)n1`, the figure is 0.088 µM; as for `CCCN(CCC)C(=O)c1nc(-c2ccccc2)no1`, greater than 10 µM.
In turn, `CCCCCN(CCCCC)C(=O)Cc1coc(-c2ccc(C)cc2)n1` had a Ki at Translocator protein of 0.068 µM. The Activity in test [1] is reported as 5.3%.
For `CCCCCCN(CCCCCC)C(=O)Cc1nc(-c2ccccc2)no1`, the Ki on Translocator protein is 1.1 µM.
At Translocator protein, `CCCCCCN(CCCCCC)C(=O)c1cc(-c2ccc(C)cc2)no1` gave an inhibitory constant (Ki) of 2.7 µM.
On the same count and under the same terms, next, `CCCCN(CCCC)C(=O)Cc1nc(-c2ccc(Cl)cc2)no1`: 0.267 µM; `CCCCN(C)C(=O)c1coc(-c2ccccc2)n1`: greater than 10 µM; `CCCN(CCC)C(=O)c1cc(-c2ccccc2)no1`: greater than 10 µM.
For `CCCCCCN(CCCCCC)C(=O)Cc1nc(-c2ccc(Cl)cc2)no1`, the Ki at Translocator protein amounted to 3.2 µM.
Still for that read-out and setting: as for `CCCN(CCC)C(=O)Cc1coc(-c2ccc(F)cc2)n1`, the figure is 1.63 µM.
The same measure, in the same setting: next, `CCCCCCN(CCCCCC)C(=O)Cc1coc(-c2ccc(F)cc2)n1`: 0.157 µM.
`CCCCCN(CCCCC)C(=O)Cc1cc(-c2ccccc2)no1` showed a Ki on Translocator protein of 0.257 µM.
On the same count and under the same terms, as for `CCCN(CCC)C(=O)c1coc(-c2ccccc2)n1`, the figure is greater than 10 µM.
Consider `CCCCN(C)C(=O)c1nc(-c2ccccc2)no1`, for which the Ki at Translocator protein is greater than 10 µM.
For the compound `CCCCCN(CCCCC)C(=O)Cc1coc(-c2ccccc2)n1`, the outcome in the test with U-87MG ATCC [2], in the test on U-87MG ATCC [3], in the test with U-87MG ATCC [5], with U-87 MG [6] and in the test on U-87MG ATCC [7] was Active. Also, the Activity was found to be 24% in the test with U-87 MG [4] and 9.3% in [1]. The compound further displayed an inhibition in the test listed under Rattus norvegicus of less than 25%. The compound also showed a Ki at Translocator protein of 0.032 µM.
The compound `CCCCCN(CCCCC)C(=O)Cc1coc(-c2ccc(F)cc2)n1` displayed a Ki at Translocator protein of 0.011 µM. Besides, the Activity in [1] stood at 98%.
On Translocator protein, `CCCCCN(CCCCC)C(=O)c1coc(-c2ccccc2)n1` had a Ki of 0.613 µM.
Still for that read-out and setting: next, `CCN(Cc1ccccc1)C(=O)c1coc(-c2ccccc2)n1`: 5.49 µM; `CCN(CC)C(=O)c1nc(-c2ccccc2)no1`: greater than 10 µM.
Still for that read-out and setting: next, `CCCCCCN(CCCCCC)C(=O)Cc1coc(-c2ccc(C)cc2)n1`: 0.877 µM; `CCCCN(CCCC)C(=O)c1coc(-c2ccccc2)n1`: 3.46 µM; `CCCCCN(CCCCC)C(=O)c1nc(-c2ccccc2)no1`: 0.914 µM.
Same read-out and setting: next, `CCCCCN(CCCCC)C(=O)Cc1nc(-c2ccccc2)no1`: 0.133 µM.
In the test filed under Rattus norvegicus, `CCCN(CCC)C(=O)Cc1coc(-c2ccccc2)n1` yielded an inhibition of less than 25%. For the same compound, the Ki on Translocator protein is 1.7 µM.
